Experimental data from the EternaBench riboswitch data.

Test system: MS2 coat protein
Test: apparent Kd, MS2 coat protein; higher = weaker binding; RNA-MaP array; FMN 200 µM where present
Summary of the method: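 Green signal was scaled to red-channel RNA signal and control-cluster median Fmax, and the apparent Kd was taken as the median of filtered per-cluster binding-curve fits. The binding series used SNAP-549-labelled MS2 coat protein from 0.7 or 1.5 nM, doubling to 3 µM, on designs transcribed by stalled E. coli RNA polymerase on Illumina sequencing-chip clusters. Each series ran without and then with constant ligand in 100 mM Tris-HCl pH 7.5, 80 mM KCl, 4 mM MgCl2, BSA, DTT, yeast tRNA and Tween-20.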

[1] = designed as: ON switch for flavin mononucleotide, no ligand
[2] = ligand present: flavin mononucleotide, designed as: ON switch for flavin mononucleotide
[3] = designed as: OFF switch for flavin mononucleotide, no ligand
[4] = ligand present: flavin mononucleotide, designed as: OFF switch for flavin mononucleotide

## UAAUAAUUAUGAGGAUAUAUACAACAUGAGGAUCACCCAUGUACCCAUGUAGUAGAAGGCAUAUUUUUAGUUAAUAAUAUAACU
[1]
  apparent Kd: 82.2 nM
[2]
  apparent Kd: 33 nM

## UCAAGUAUGUAGGAUAUCGAUGUCGAAAGACAUCGAGAAGGACGUACAUGAGGAUCACCCAUGUAACUUGCAUG
[3]
  apparent Kd: 296 nM
[4]
  apparent Kd: 270 nM

## UUACUCAUGUAAGGAUAUGCAGCCGAAACGGCUGCAGAAGGUACUAUAAUACAUGAGGAUCACCCAUGUAAAAUAAAUAAAGUC
[1]
  apparent Kd: 26.1 nM
[2]
  apparent Kd: 16.9 nM

## UUUAUACAUGAGGAUCACCCAUGUCAAUGUAGUCGAGGAUAUGGGCAGCCGUGAGGCGUACUAGAAGGCGAAGAGG
[1]
  apparent Kd: 203 nM
[2]
  apparent Kd: 64.9 nM

## AUACAUGAGGAUCACCCAUGUUACUGGGUCUUAAUAGAUCGUAGAAGGAUGUUAUUAUUAAUUUCAUAGGAUAUACUAUUUAGU
[3]
  apparent Kd: 48.3 nM
[4]
  apparent Kd: 32.9 nM

## CCGUUGGGCUAGAAGGCUCCGGGAGAGCCGCGGAGAGGAUAUAGCACAUGAGGAUCACCCAUGUGGUAUGACCUUAUGUAAUCA
[3]
  apparent Kd: 33.7 nM
[4]
  apparent Kd: 62.9 nM

## GGGCAACAUGAGGAUCACCCAUGUCAGGAUAUCGGGCCCGGGCCGAAAGGCCCGGGCCCGAGAAGGGACAGCCC
[3]
  apparent Kd: 21.3 nM
[4]
  apparent Kd: 21.6 nM

## CGUGCGUAUGUGAGGAUAUGCUGGUCCUUGGAUCGGCAGAAGGCACAUGAGGAUCACCCAUGUGGUGUCGUACA
[3]
  apparent Kd: 312 nM
[4]
  apparent Kd: 43.2 nM

## CUGCUGGAGCUUUGCUUUAGUCGUACAUGAGGAUCACCCAUGUAGGAUAUGGUAGGCUUUGCUUACCAGAAGGAUAGAGUGGUC
[3]
  apparent Kd: 93.5 nM
[4]
  apparent Kd: 40.6 nM

## UAAGCGAUACAGAAGGGAAACAUGAGGAUCAGCCGCGACAUGAGGAUCACCCAUGUUUACUUAUUUCAGGAUAUGUACAGUAGC
[1]
  apparent Kd: 612 nM
[2]
  apparent Kd: 272 nM

## AGAUCACAUGAGGAUCACCCAUGUCAGGAUAUGAUACUAUGUACUUCGGUACAUAGUAUCAGAAGGGAUAUAAA
[3]
  apparent Kd: 70.7 nM
[4]
  apparent Kd: 239 nM

## GUUGUUCGAGGAUAUACAUGAGGAUCACCCAUGUGUGUUGUGGGCGACGUUCGUUUAUGUAGAAGGCGAGCGGC
[3]
  apparent Kd: 63.3 nM
[4]
  apparent Kd: 92.1 nM

## UAGAUGGGAGGAUAUACGUAGUUGCAGGUUCGUGUGGUGCUACAUGAGGAUCACCCAUGUAGAAGGCCCGUCUU
[3]
  apparent Kd: 14.7 nM
[4]
  apparent Kd: 40.6 nM

## AAUAACAGAGGAUAUACUGUUUUAUGUGUUUGUUGUUUUGAACAUGAGGAUCACCCAUGUAGAAGGCUGAUUGA
[3]
  apparent Kd: 40.2 nM
[4]
  apparent Kd: 41.3 nM

## UAUUGAUAAUAUCUUCACAUGAGGAUCACCCAUGUCGCUCGACAGGAUAUAUUUUAUUUGUUUAAGUAGAAGGGUCGCAGAUUU
[1]
  apparent Kd: 165 nM
[2]
  apparent Kd: 142 nM

## UUUUUAGCAGGAUAUAUCCACGACUACAUGAGGAUCACCCAUGUGGCCGCUUGAAGUUGUAUAGAAGGGCUUUUUU
[3]
  apparent Kd: 24.8 nM
[4]
  apparent Kd: 23.4 nM

## GAUUCGGGAGGAUAUACAUGAGGAUCACCCAUGUGUUUUUUGUGUGUUAUGUUAUCAUGUAGAAGGUUUGGGUC
[3]
  apparent Kd: 286 nM
[4]
  apparent Kd: 260 nM

## UUGGACGUCGUAGGACAUGUAGGAUAUUCCUACAUGAGGAUCACCCAUGUUGACAUGGAAGAAGGACAGAAGGACGAUGUCCAU
[1]
  apparent Kd: 723 nM
[2]
  apparent Kd: 46.9 nM

## GUUAAACAUGAGGAUCACCCAUGUAAGGAUAUGCUGCGGUCGCGCUGACGUGACUGCAGCAGAAGGUACAAUUG
[3]
  apparent Kd: 100 nM
[4]
  apparent Kd: 77.4 nM

## UGACUAGCAAUGUAUCGAAAGAUCACAUGAGGAUCACCCAUGUAGGAUAUGAGCAGAAAAUCUGCUCAGAAGGACAUGCUAGUC
[3]
  apparent Kd: 5.88 nM
[4]
  apparent Kd: 6.04 nM

## CGGAAUUGUACAGGAUAUGAGGGUACCUGAGCCUCAGAAGGGUAGACCGACAUGAGGAUCACCCAUGUAUGCGGAUAACGUCCG
[1]
  apparent Kd: 1180 nM
[2]
  apparent Kd: 592 nM

## UGAUCUAUGUAGAAGGCCCAUAUCUAUAUUUAGGGAGGAUAUACAUGAGGAUCACCCAUGUAUAGAGCUGGUGGACUGGUCAGC
[3]
  apparent Kd: 30.7 nM
[4]
  apparent Kd: 88.6 nM

## CGCCGACAUGAGGAUCACCCAUGUCACAUCUGGUCAGGAUAUGGUGUGGUUUGGCUAUUGCCAGAAGGGACCUCAG
[1]
  apparent Kd: 101 nM
[2]
  apparent Kd: 102 nM

## GCAUCGCAUGUCAGGAUAUGCUGUACCUUGGUACAGCAGAAGGGACAUGAGGAUCACCCAUGUGCCUACGAUGC
[3]
  apparent Kd: 29.2 nM
[4]
  apparent Kd: 169 nM

## UGAUCUUUUGUUAGGAUAUGCUGGGUUUUUUCUCAGCAGAAGGGACAUGAGGAUCACCCAUGUUCUCUCUUUUU
[3]
  apparent Kd: 9.49 nM
[4]
  apparent Kd: 11.6 nM

## CAACGUACCAGAGGAUAUGAUUGUGGGUAAAGAGCGCUCAGGUGGCUACAUGAGGAUCACCCAUGUCAGAAGGCUGGAGUUCAA
[3]
  apparent Kd: 114 nM
[4]
  apparent Kd: 59.6 nM

## AACUCUGAGAAGGAUAUACAGUGCGAAAGGACAGUAGAAGGUUUCACAUGAGGAUCACCCAUGUCGAAUAGUGA
[3]
  apparent Kd: 24.7 nM
[4]
  apparent Kd: 33.8 nM

## UGAUCGGAGACAGGAUAUGUGACUGCAUAGUGCACAGAAGGGUCUACAUGAGGAUCACCCAUGUCACCGAACAUCAAACAACAA
[1]
  apparent Kd: 433 nM
[2]
  apparent Kd: 41.9 nM

## GUGGAGUACGUAGGAUAUGUAGGAUAUUCCUACAUGAGGAUCACCCAUGUAUGCAUGGAAGAAGGACAGAAGGACGUGCUCCAG
[1]
  apparent Kd: 208 nM
[2]
  apparent Kd: 13.5 nM

## UUUUGGCAUGUAGGAUAUGGGUCCGAUUAGGAUUUAGAAGGACAUGAGGAUCACCCAUGUGCAUUUAAUUGGUCAUUACCUUUU
[3]
  apparent Kd: 84.9 nM
[4]
  apparent Kd: 115 nM

## UGGUACAUGGGAGGAUAUCAUGUAGAGACAUGAGGAUCACCCAUGUCGAUGGAGACAUCGGAGAUUGAGAAGGCCCAUGUACCU
[1]
  apparent Kd: 152 nM
[2]
  apparent Kd: 23.1 nM

## AUAAAACAAAACCACACAUGAGGAUCACCCAUGUCAAGAUUACAGGAUAUCCAGCAGAGAUGCAUGGAGAAGGGUGAUCCCAAA
[1]
  apparent Kd: 37.1 nM
[2]
  apparent Kd: 56.5 nM

## AGUGUCAUCCAGAAGGCCUCAUGACAUGAGGAUCACCCAUGUUAUCAUGGGAGGAUAUGGAUGAUACAGCUACGUUUCGUAGCA
[1]
  apparent Kd: 90.5 nM
[2]
  apparent Kd: 25.4 nM

## AAAAAGGGAGGAUAUACAUGAGGAUCACCCAUGUAUCAGACGAAAAAGAGUCUGAAGUGUAGAAGGCCCAAAAA
[3]
  apparent Kd: 18.3 nM
[4]
  apparent Kd: 27.4 nM

## AAUUCACAUGAGGAUCACCCAUGUCAGGAUAUGGUUUCACGUUUUUCUUUUCUUGAGGCCAGAAGGGACAGCUA
[3]
  apparent Kd: 67.6 nM
[4]
  apparent Kd: 79.1 nM

## GAAUGUCGGGUAGGAUAUGACGUGCCACGGAGGUCAGAAGGGCCACGACAUGAGGAUCACCCAUGUACUAUGUUCCUUUUUCGA
[3]
  apparent Kd: 13.6 nM
[4]
  apparent Kd: 31.8 nM

## AGGAAACAUGAGGAUCACCCAUGUAAAGAAGGGUGAGGAUAUACAAAGAAAAGAAAGAAAGUAGAAGGCACAAAAG
[1]
  apparent Kd: 556 nM
[2]
  apparent Kd: 635 nM

## UUGUUAUGUGUAGGAUAUGCAUAUUAUUAUUAUGCAGAAGGACAUGAGGAUCACCCAUGUAUAUUAUUAUUAUAUAUUAUAUAU
[3]
  apparent Kd: 28.7 nM
[4]
  apparent Kd: 37 nM

## AAUAAACUCACAGGAUAUAGCCGAGGUCGCGUGAACUUACAGGCGACGAGGCUAGAAGGGUGACCACAUGAGGAUCACCCAUGU
[1]
  apparent Kd: 985 nM
[2]
  apparent Kd: 106 nM

## CUCUUGUAAGGAUAUCUGACAAGUGACGAAAGUCACAGUUCAGAGAAGGUACAUGAGGAUCACCCAUGUAGAAC
[3]
  apparent Kd: 76.7 nM
[4]
  apparent Kd: 64.4 nM

## CCCAUCGCAUGAGGAUAUGGUCAGCUUUGCUGACCAGAAGGCAUGUCAAUAGACAUGAGGAUCACCCAUGUAGUUAAGAUGGGA
[1]
  apparent Kd: 675 nM
[2]
  apparent Kd: 49.2 nM

## AAGUCUGGACGAGGAUAUCAGUUGUAUCUGGCAUCAACAUGAGGAUCACCCAUGUUGCAAUAGGGUGAGAAGGCGUUUGGGCAA
[1]
  apparent Kd: 278 nM
[2]
  apparent Kd: 29.7 nM

## AAAACAUGAGGAUCACCCAUGUAUAGAUCGGUUGAUAGGAGUGAGGAUAUGCUUAAAAUAAGGUAGCAGAAGGCACUGGGUACA
[1]
  apparent Kd: 37.1 nM
[2]
  apparent Kd: 40.1 nM

## GUCUUGUCAGGAUAUCUUACAUAACAAUCGUAGUUACCAUUGGAGAAGGGACAUGAGGAUCACCCAUGUUAGCC
[3]
  apparent Kd: 17.2 nM
[4]
  apparent Kd: 19.1 nM

## CAGGGUAGAGGAUAUACGUAGGUACAGAUCCGUGUGAUCCUACAUGAGGAUCACCCAUGUAGAAGGCUAGCCUG
[3]
  apparent Kd: 305 nM
[4]
  apparent Kd: 25.9 nM

## UAUAUAUAAUAUAUUAACAUGAGGAUCACCCAUGUCGCUAGACAGGAUAUAUUUUAUUUUUUUAAGUAGAAGGGUCAUAUAAUU
[1]
  apparent Kd: 63.7 nM
[2]
  apparent Kd: 86.1 nM

## UCCUGACCGAGAGGUAGGAGUGGUAGAAGGCGACCGGUGCCAGAUGACAUGAGGAUCACCCAUGUCGAGGAUAUACCACAGAAU
[3]
  apparent Kd: 7.45 nM
[4]
  apparent Kd: 14.1 nM

## UUGGUAUUCGUAGGAUAUCUGUCGCCACCGUGUGGAGAAGGACGAACAUGAGGAUCACCCAUGUAUCAUGGUGUGGGCGUUGUU
[3]
  apparent Kd: 85.8 nM
[4]
  apparent Kd: 89.9 nM

## AUGCGUCGAGAGGAUAUUUGCGAGGUGACCAGCAAAGAAGGUUCGACAUGAGGAUCACCCAUGUCCAGCAUUUG
[3]
  apparent Kd: 34.2 nM
[4]
  apparent Kd: 72.8 nM

## AGGUGACAUGAGGAUCACCCAUGUGAGGAUAUCUGGAUACUCUUUAUUUUAGAUAUCCAGAGAAGGCACACCCU
[3]
  apparent Kd: 263 nM
[4]
  apparent Kd: 502 nM

## GGGCGUUGGGAGAAGGUACAUUAAAUUAGUUUAACAUGAGGAUCACCCAUGUAAGGAUAUCCCAUCGUGUAAUAUUAUACAGCC
[3]
  apparent Kd: 11 nM
[4]
  apparent Kd: 13.8 nM

## UUUUUAUAUGAAGGAUAUACUUAACAUGAGGAUCACCCAUGUGGUGUUGUGAGUGAGUGAGUUUAGUAGAAGGUCAAUUCUUUU
[3]
  apparent Kd: 236 nM
[4]
  apparent Kd: 205 nM

## AAAGUACAUGAGGAUCACCCAUGUUGGAACAAAGCAGGAUAUGUACAAAAGGAAAUAAAUACAGAAGGGCUAAGAA
[1]
  apparent Kd: 36.5 nM
[2]
  apparent Kd: 21.2 nM

## GAGCUGUGAGGAUAUACAUGAGGAUCACCCAUGUUAAGGAAGUCGGGAUUAAUUUAGUGUAGAAGGCACUUAUU
[3]
  apparent Kd: 39.9 nM
[4]
  apparent Kd: 41.6 nM

## GUAGCAUGCCAAGGAUAUUCAUAUAGUAGGCAAACAUGAGGAUCACCCAUGUAAUGAUAGCAGUGGGAGAAGGUGGGAUGCUAC
[1]
  apparent Kd: 47.5 nM
[2]
  apparent Kd: 22.2 nM
